Experimental data published in ChEMBL document CHEMBL1150419, “Structure-activity relationships of a peptide inhibitor of the human FcRn:human IgG interaction” (Bioorg Med Chem, 2008).

What was measured:
[1] = biological target: T1, IgG receptor FcRn large subunit p51 (Homo sapiens, UniProt P55899); test: Inhibition of human IgG binding to soluble human FcRn by ELISA
How it was run: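 Biotinylated soluble human FcRn immobilized on neutravidin plates, incubated with hIgG (3 nM, constant) and peptide at varying concentrations for 2 h at 37 °C. After washing, bound hIgG detected with peroxidase-conjugated hIgG-specific Fab fragments.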

[2] = biological target: T1, IgG receptor FcRn large subunit p51; test: Binding affinity to human FcRn at pH 6 by surface plasmon resonance assay
How it was run: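 Soluble human FcRn coupled to the dextran surface of a CM5 chip; peptide dilutions flowed over the chip. The equilibrium response at each dilution was plotted against concentration and fitted to a steady-state affinity model to give Kd.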

T1 sequence (P55899 whole entry, the tested form may be a part): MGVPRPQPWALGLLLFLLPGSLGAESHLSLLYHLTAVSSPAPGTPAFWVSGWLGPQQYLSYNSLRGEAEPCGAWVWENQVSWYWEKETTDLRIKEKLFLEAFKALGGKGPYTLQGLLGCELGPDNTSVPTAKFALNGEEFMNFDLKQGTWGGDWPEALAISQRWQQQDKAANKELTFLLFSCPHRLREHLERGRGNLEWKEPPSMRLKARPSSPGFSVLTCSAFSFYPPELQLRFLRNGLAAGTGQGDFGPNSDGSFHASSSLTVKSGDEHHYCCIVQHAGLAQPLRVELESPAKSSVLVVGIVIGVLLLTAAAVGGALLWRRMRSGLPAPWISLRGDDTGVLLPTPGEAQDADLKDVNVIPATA

Row | IC50 [1] | Kd [2] | SMILES
1 | 69 µM | 22 µM | CC(C)C[C@H](NC(=O)[C@@H](C)NC(=O)[C@@H](C)NC(=O)[C@H](Cc1ccccc1)NC(=O)[C@H](Cc1cnc[nH]1)NC(=O)CNC(=O)[C@@H](NC(=O)[C@H](CS)NC(=O)[C@H](Cc1ccccc1)NC(=O)[C@H](CCCN=C(N)N)NC(=O)[C@@H](N)CCC(N)=O)[C@@H](C)O)C(=O)N[C@@H](Cc1ccc(O)cc1)C(=O)N1CCC[C@H]1C(=O)N[C@@H](CS)C(=O)N[C@@H](CC(N)=O)C(=O)NCC(=O)N1CCC[C@H]1C(=O)O
2 | > 125 µM | > 250 µM | CC(C)C[C@H](NC(=O)CNC(=O)CNC(=O)[C@H](Cc1ccccc1)NC(=O)[C@H](Cc1cnc[nH]1)NC(=O)[C@@H](C)NC(=O)[C@@H](NC(=O)[C@H](CS)NC(=O)[C@H](Cc1ccccc1)NC(=O)[C@H](CCCN=C(N)N)NC(=O)[C@@H](N)CCC(N)=O)[C@@H](C)O)C(=O)N[C@@H](Cc1ccc(O)cc1)C(=O)N1CCC[C@H]1C(=O)N[C@@H](CS)C(=O)N[C@@H](CC(N)=O)C(=O)NCC(=O)N1CCC[C@H]1C(=O)O
3 | > 125 µM | > 250 µM | CC(C)C[C@H](NC(=O)CNC(=O)CNC(=O)[C@H](Cc1ccccc1)NC(=O)[C@H](C)NC(=O)CNC(=O)[C@@H](NC(=O)[C@H](CS)NC(=O)[C@H](Cc1ccccc1)NC(=O)[C@H](CCCNC(=N)N)NC(=O)[C@@H](N)CCC(N)=O)[C@@H](C)O)C(=O)N[C@@H](Cc1ccc(O)cc1)C(=O)N1CCC[C@H]1C(=O)N[C@@H](CS)C(=O)N[C@@H](CC(N)=O)C(=O)NCC(=O)N1CCC[C@H]1C(=O)O
4 | > 125 µM | 230 µM | CC(C)C[C@H](NC(=O)CNC(=O)[C@H](C)NC(=O)[C@H](Cc1ccccc1)NC(=O)[C@H](Cc1cnc[nH]1)NC(=O)CNC(=O)[C@@H](NC(=O)[C@H](CS)NC(=O)[C@H](Cc1ccccc1)NC(=O)[C@H](CCCNC(=N)N)NC(=O)[C@@H](N)CCC(N)=O)[C@@H](C)O)C(=O)N[C@@H](Cc1ccc(O)cc1)C(=O)N1CCC[C@H]1C(=O)N[C@@H](CS)C(=O)N[C@@H](CC(N)=O)C(=O)NCC(=O)N1CCC[C@H]1C(=O)O
5 | 23 µM | 7.7 µM | CC(C)C[C@H](NC(=O)CNC(=O)CNC(=O)[C@H](Cc1ccccc1)NC(=O)[C@H](Cc1cnc[nH]1)NC(=O)CNC(=O)[C@@H](NC(=O)[C@H](CS)NC(=O)[C@H](Cc1ccccc1)NC(=O)[C@H](C)NC(=O)[C@@H](N)CCC(N)=O)[C@@H](C)O)C(=O)N[C@@H](Cc1ccc(O)cc1)C(=O)N1CCC[C@H]1C(=O)N[C@@H](CS)C(=O)N[C@@H](CC(N)=O)C(=O)NCC(=O)N1CCC[C@H]1C(=O)O
6 | > 125 µM | > 250 µM | CC(C)C[C@H](NC(=O)CNC(=O)CNC(=O)[C@H](Cc1ccccc1)NC(=O)[C@H](Cc1cnc[nH]1)NC(=O)[C@H](C)NC(=O)[C@@H](NC(=O)[C@H](CS)NC(=O)[C@H](Cc1ccccc1)NC(=O)[C@H](CCCNC(=N)N)NC(=O)[C@@H](N)CCC(N)=O)[C@@H](C)O)C(=O)N[C@@H](Cc1ccc(O)cc1)C(=O)N1CCC[C@H]1C(=O)N[C@@H](CS)C(=O)N[C@@H](CC(N)=O)C(=O)NCC(=O)N1CCC[C@H]1C(=O)O
7 | 30 µM | 8 µM | CC(C)C[C@H](NC(=O)CNC(=O)CNC(=O)[C@H](Cc1ccccc1)NC(=O)[C@H](Cc1cnc[nH]1)NC(=O)CNC(=O)[C@@H](NC(=O)[C@H](CS)NC(=O)[C@H](Cc1ccccc1)NC(=O)[C@H](CCCN=C(N)N)NC(=O)[C@@H](N)CCC(N)=O)[C@@H](C)O)C(=O)N[C@@H](Cc1ccc(O)cc1)C(=O)N1CCC[C@H]1C(=O)N[C@@H](CS)C(=O)N[C@@H](C)C(=O)NCC(=O)N1CCC[C@H]1C(=O)O

Continued, compound first:

Row | SMILES | IC50 [1] | Kd [2]
8 | CC(C)C[C@@H](C(=O)N[C@@H](Cc1ccc(O)cc1)C(=O)N1CCC[C@H]1C(=O)N[C@@H](CS)C(=O)N[C@@H](CC(N)=O)C(=O)NCC(=O)N1CCC[C@H]1C(=O)O)N(C)C(=O)CNC(=O)[C@@H](C)NC(=O)[C@H](Cc1ccccc1)NC(=O)[C@H](Cc1cnc[nH]1)NC(=O)CNC(=O)[C@@H](NC(=O)[C@@H](NC(=O)[C@H](Cc1ccccc1)NC(=O)[C@H](CCCNC(=N)N)NC(=O)[C@@H](N)CCC(N)=O)C(C)(C)S)[C@@H](C)O | 3.2 µM | 0.23 µM
9 | CC(C)C[C@H](NC(=O)CN(C)C(=O)CNC(=O)[C@H](Cc1ccccc1)NC(=O)[C@H](Cc1cnc[nH]1)NC(=O)CNC(=O)[C@@H](NC(=O)[C@@H](NC(=O)[C@H](Cc1ccccc1)NC(=O)[C@@H](N)CCCNC(=N)N)C(C)(C)S)[C@@H](C)O)C(=O)N[C@@H](Cc1ccc(O)cc1)C(=O)N1CCC[C@H]1C(=O)N[C@@H](CS)C(=O)O | 1 µM | 0.058 µM
10 | CC(C)C[C@@H](C(=O)N[C@@H](Cc1ccc(O)cc1)C(=O)N1CCC[C@H]1C(=O)N[C@@H](CS)C(=O)O)N(C)C(=O)CNC(=O)CNC(=O)[C@H](Cc1ccccc1)NC(=O)[C@H](Cc1cnc[nH]1)NC(=O)CNC(=O)[C@@H](NC(=O)[C@@H](NC(=O)[C@H](Cc1ccccc1)NC(=O)[C@@H](N)CCCN=C(N)N)C(C)(C)S)[C@@H](C)O | 2.1 µM | 0.059 µM
11 | CC(C)C[C@H](NC(=O)[C@@H](C)NC(=O)CNC(=O)[C@H](Cc1ccccc1)NC(=O)[C@H](Cc1cnc[nH]1)NC(=O)CNC(=O)[C@@H](NC(=O)[C@@H](NC(=O)[C@H](Cc1ccccc1)NC(=O)[C@H](CCCN=C(N)N)NC(=O)[C@@H](N)CCC(N)=O)C(C)(C)S)[C@@H](C)O)C(=O)N[C@@H](Cc1ccc(O)cc1)C(=O)N1CCC[C@H]1C(=O)N[C@@H](CS)C(=O)N[C@@H](CC(N)=O)C(=O)NCC(=O)N1CCC[C@H]1C(=O)O | 2 µM | 0.48 µM
12 | CC(C)C[C@@H](C(=O)N[C@@H](Cc1ccc(O)cc1)C(=O)N1CCC[C@H]1C(=O)N[C@@H](CS)C(=O)N[C@@H](CC(N)=O)C(=O)NCC(=O)N1CCC[C@H]1C(=O)O)N(C)C(=O)CNC(=O)[C@@H](Cc1ccccc1)NC(=O)[C@H](Cc1ccccc1)NC(=O)[C@H](Cc1cnc[nH]1)NC(=O)CNC(=O)[C@@H](NC(=O)[C@@H](NC(=O)[C@H](Cc1ccccc1)NC(=O)[C@H](CCCNC(=N)N)NC(=O)[C@@H](N)CCC(N)=O)C(C)(C)S)[C@@H](C)O | 1.3 µM | 0.24 µM
13 | CC(C)C[C@H](NC(=O)CNC(=O)CNC(=O)[C@H](Cc1ccccc1)NC(=O)[C@H](Cc1cnc[nH]1)NC(=O)CNC(=O)[C@@H](NC(=O)[C@H](CS)NC(=O)[C@H](Cc1ccccc1)NC(=O)[C@H](CCCN=C(N)N)NC(=O)[C@@H](N)CCC(N)=O)[C@@H](C)O)C(=O)N[C@@H](Cc1ccc(O)cc1)C(=O)N1CCC[C@H]1C(=O)N[C@H](CCS)C(=O)N[C@@H](CC(N)=O)C(=O)NCC(=O)N1CCC[C@H]1C(=O)O | 21 µM | 3.9 µM
14 | CC(C)C[C@H](NC(=O)CNC(=O)C(C)(C)NC(=O)[C@H](Cc1ccccc1)NC(=O)[C@H](Cc1cnc[nH]1)NC(=O)CNC(=O)[C@@H](NC(=O)[C@@H](NC(=O)[C@H](Cc1ccccc1)NC(=O)[C@H](CCCNC(=N)N)NC(=O)[C@@H](N)CCC(N)=O)C(C)(C)S)[C@@H](C)O)C(=O)N[C@@H](Cc1ccc(O)cc1)C(=O)N1CCC[C@H]1C(=O)N[C@@H](CS)C(=O)N[C@@H](CC(N)=O)C(=O)NCC(=O)N1CCC[C@H]1C(=O)O | 17 µM | 5.2 µM
15 | CC(C)C[C@H](NC(=O)CNC(=O)CNC(=O)[C@H](Cc1ccccc1)NC(=O)[C@H](Cc1cnc[nH]1)NC(=O)CNC(=O)[C@@H](NC(=O)[C@@H](NC(=O)[C@H](Cc1ccccc1)NC(=O)[C@H](CCCN=C(N)N)NC(=O)[C@@H](N)CCC(N)=O)C(C)(C)S)[C@@H](C)O)C(=O)N[C@@H](Cc1ccc(O)cc1)C(=O)N1CCC[C@H]1C(=O)N[C@H](C(=O)N[C@@H](CC(N)=O)C(=O)NCC(=O)N1CCC[C@H]1C(=O)O)C(C)(C)S | 2 µM | 0.37 µM
16 | CC(C)C[C@H](NC(=O)[C@@H]1CCCN1C(=O)[C@H]1CCCN1C(=O)[C@H](Cc1ccccc1)NC(=O)[C@H](Cc1cnc[nH]1)NC(=O)CNC(=O)[C@@H](NC(=O)[C@@H](NC(=O)[C@H](Cc1ccccc1)NC(=O)[C@H](CCCN=C(N)N)NC(=O)[C@@H](N)CCC(N)=O)C(C)(C)S)[C@@H](C)O)C(=O)N[C@@H](Cc1ccc(O)cc1)C(=O)N1CCC[C@H]1C(=O)N[C@@H](CS)C(=O)N[C@@H](CC(N)=O)C(=O)NCC(=O)N1CCC[C@H]1C(=O)O | > 250 µM | > 100 µM
17 | CC(C)C[C@H](NC(=O)CNC(=O)[C@@H](Cc1ccccc1)NC(=O)[C@H](Cc1ccccc1)NC(=O)[C@H](Cc1cnc[nH]1)NC(=O)CNC(=O)[C@@H](NC(=O)[C@@H](NC(=O)[C@H](Cc1ccccc1)NC(=O)[C@H](CCCNC(=N)N)NC(=O)[C@@H](N)CCC(N)=O)C(C)(C)S)[C@@H](C)O)C(=O)N[C@@H](Cc1ccc(O)cc1)C(=O)N1CCC[C@H]1C(=O)N[C@@H](CS)C(=O)N[C@@H](CC(N)=O)C(=O)NCC(=O)N1CCC[C@H]1C(=O)O | 2.8 µM | 0.51 µM
18 | CC(C)C[C@H](NC(=O)[C@H]1CCCN1C(=O)[C@@H](Cc1ccccc1)NC(=O)[C@H](Cc1ccccc1)NC(=O)[C@H](Cc1cnc[nH]1)NC(=O)CNC(=O)[C@@H](NC(=O)[C@@H](NC(=O)[C@H](Cc1ccccc1)NC(=O)[C@H](CCCN=C(N)N)NC(=O)[C@@H](N)CCC(N)=O)C(C)(C)S)[C@@H](C)O)C(=O)N[C@@H](Cc1ccc(O)cc1)C(=O)N1CCC[C@H]1C(=O)N[C@@H](CS)C(=O)N[C@@H](CC(N)=O)C(=O)NCC(=O)N1CCC[C@H]1C(=O)O | 5.9 µM | 0.72 µM
19 | CC(C)C[C@@H](C(=O)N[C@@H](Cc1ccc(O)cc1)C(=O)N1CCC[C@H]1C(=O)N[C@@H](CS)C(=O)N[C@@H](CC(N)=O)C(=O)NCC(=O)N1CCC[C@H]1C(=O)O)N(C)C(=O)CNC(=O)CNC(=O)[C@H](Cc1ccccc1)NC(=O)[C@H](Cc1cnc[nH]1)NC(=O)CNC(=O)[C@@H](NC(=O)[C@@H](NC(=O)[C@H](Cc1ccccc1)NC(=O)[C@H](CCCN=C(N)N)NC(=O)[C@@H](N)CCC(N)=O)C(C)(C)S)[C@@H](C)O | 1.6 µM | 0.086 µM
